For test [1], the target named is Glutamate NMDA receptor. The experiment in a line: Displacement of [3H]-MK-801 from rat cortical membranes NMDA receptor by beta counting analysis in absence of spermine. The procedure, abridged:
(§1)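 Membranes from rat frontoparietal cortex and hippocampus, prepared in 50 mM Tris acetate pH 7.0. 5 nM [3H]MK-801 was incubated with membranes (~1 mg wet tissue) for 3 h at 23 °C in 10 mM Tris acetate pH 7.0 with 10 µM glutamate and glycine, in triplicate, with or without 30 µM spermine. Compounds were tested at 3–4 concentrations. Nonspecific binding was set with 100 µM (S)-ketamine. Bound ligand was filtered and scintillation-counted. Spermine sensitivity = IC50 (with spermine)/IC50 (without).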
On the technique in general: Displacement assays read how much labelled ligand stays bound in the presence of the test substance.

The target of test [2] is Glutamate NMDA receptor. The experiment in a line: Displacement of [3H]-MK-801 from rat cortical membranes NMDA receptor by beta counting analysis in presence of 30 uM spermine. The method, boiled down: as §1
In test [3] the target is Glutamate NMDA receptor (Rattus norvegicus) (UniProt P35439+Q00959+Q00960+Q00961+Q62645+Q8VHN2+Q9R1M7). The experiment in a line: Ratio of IC50 for displacement of [3H]-MK-801 from rat cortical membranes NMDA receptor in presence of 30 uM spermine to IC50 for displacement of [3H]-MK-801 from rat cortical membranes NMDA receptor in absence of 30 spermine. The method, boiled down: as §1

The source of these data is ChEMBL document CHEMBL3593210, “Pentamidine analogs as inhibitors of [(3)H]MK-801 and [(3)H]ifenprodil binding to rat brain NMDA receptors” (Bioorg Med Chem, 2015).

As usually defined, the IC50 is the concentration at which inhibition is half-maximal. Take `c1cc(N2CCCN(c3ccc(C4=NCCN4)cc3)CC2)ccc1C1=NCCN1`: the IC50 on Glutamate NMDA receptor [1] was determined as 3.03 µM; on Glutamate NMDA receptor [2] it was 92.2 µM. In addition, the Ratio IC50 in test [3] stood at 30.1.
On the same counts, the results for `N=C(N)c1ccc(NC(=O)CCCCCCCCC(=O)Nc2ccc(C(=N)N)cc2)cc1` are 15.7 µM, 62.6 µM and 4.07.
As to `N=C(N)c1ccc(-c2ccc(-c3nc4ccc(C(=N)N)cc4[nH]3)s2)cc1`, the IC50 worked out at 3.21 µM on Glutamate NMDA receptor [1] and 13.4 µM on Glutamate NMDA receptor [2]. The Ratio IC50 in test [3] was found to be 4.14.
On the same counts, the results for `N=C(N)c1ccc(NCCCCCCNc2ccc(C(=N)N)cc2)cc1` are 4.37 µM, 23.9 µM and 5.26.
On the same counts, the results for `CCCCNC(=N)c1ccc(N2CCCN(c3ccc(C(=N)NCCCC)cc3)CC2)cc1` are 9.94 µM, 103 µM and 11.2.
On the same counts, the results for `N=C(NC1CC1)c1ccc(N2CCCN(c3ccc(C(=N)NC4CC4)cc3)CC2)cc1` are 11.2 µM, 212 µM and 19.9.
Turning to `N=C(N)c1ccc(C(=O)NCCCCCCNC(=O)c2ccc(C(=N)N)cc2)cc1`, the 50% inhibitory concentration (IC50) at Glutamate NMDA receptor [1] was found to be 266 µM; at Glutamate NMDA receptor [2], 1210 µM. Also, the Ratio IC50 in test [3] turned out to be 4.59.
Regarding `CCCNC(=N)c1ccc(N2CCN(c3ccc(C(=N)NCCC)cc3)CC2)cc1`, the half-inhibitory concentration (IC50) stood at 15.9 µM on Glutamate NMDA receptor [1] and 371 µM on Glutamate NMDA receptor [2]. Besides, the Ratio IC50 in test [3] is 21.8.
`N=C(N)c1ccc(OCCCCOc2ccc(C(=N)N)cc2)cc1` gave a half-inhibitory concentration (IC50) on Glutamate NMDA receptor [1] of 17.7 µM.
With `N=C(N)NCCCCNC(=N)N`, in test [3], the Ratio IC50 turned out to be 33.6.
As to `c1cc(N2CCN(c3ccc(C4=NCCCN4)cc3)CC2)ccc1C1=NCCCN1`, the IC50 at Glutamate NMDA receptor [1] turned out to be 23.8 µM; on Glutamate NMDA receptor [2], 264 µM. Also, the Ratio IC50 in test [3] stood at 13.6.
Take `N=C(N)c1ccc(-c2ccc(-c3ccc(-c4ccc(C(=N)N)o4)s3)s2)o1`: the concentration for half-maximal inhibition (IC50) at Glutamate NMDA receptor [1] worked out at 5.01 µM; at Glutamate NMDA receptor [2], 11.7 µM. Also, in test [3], the Ratio IC50 was 4.26.
For `N=C(N)c1ccc(NC(=O)CCCCC(=O)Nc2ccc(C(=N)N)cc2)cc1`, the IC50 amounted to 165 µM on Glutamate NMDA receptor [1] and 437 µM at Glutamate NMDA receptor [2]. The Ratio IC50 in test [3] was 3.46.
On the same counts, the results for `N=C(N)c1ccc(NC(=O)CCCCCCCC(=O)Nc2ccc(C(=N)N)cc2)cc1` are 26.5 µM, 111 µM and 4.25.
As for `N=C(N)c1ccc(NCCCCCCCCNc2ccc(C(=N)N)cc2)cc1`, the IC50 amounted to 7.26 µM at Glutamate NMDA receptor [1] and 31.1 µM on Glutamate NMDA receptor [2]. The Ratio IC50 in test [3] turned out to be 4.37.
On the same counts, the results for `N=C(NC1CCCC1)c1ccc(N2CCCN(c3ccc(C(=N)NC4CCCC4)cc3)CC2)cc1` are 8.13 µM, 85.7 µM and 10.6.
With `CC/N=C(\N)c1ccc(-c2ccc(-c3ccc(/C(N)=N/CC)cc3)o2)cc1`, the values for the IC50 at Glutamate NMDA receptor [1] and on Glutamate NMDA receptor [2] were 12.2 µM and 30.7 µM, respectively. For the same molecule, in test [3], the Ratio IC50 was found to be 2.56.
On to `N=C(NCCCO)c1ccc(N2CCCN(c3ccc(/C(N)=N/CCCO)cc3)CC2)cc1`, for which the values for the 50% inhibitory concentration (IC50) at Glutamate NMDA receptor [1] and at Glutamate NMDA receptor [2] were 41.2 µM and 427 µM, respectively. In test [3], the Ratio IC50 came to 9.72.
On the same counts, the results for `N=C(N)c1ccc(NC(=O)c2cccc(C(=O)Nc3ccc(C(=N)N)cc3)c2)cc1` are 42.3 µM, 36.7 µM and 0.97.
Consider `N=C(N)c1ccc(NC(=O)CCCCCC(=O)Nc2ccc(C(=N)N)cc2)cc1`, for which the 50% inhibitory concentration (IC50) at Glutamate NMDA receptor [1] and on Glutamate NMDA receptor [2] was above 1000 µM each time.
As for `N=C(N)c1ccc(C(=O)NCCCCCNC(=O)c2ccc(C(=N)N)cc2)cc1`, the IC50 on Glutamate NMDA receptor [1] was 688 µM; on Glutamate NMDA receptor [2], above 1000 µM.
For `N=C(N)c1ccc(OCCCOc2ccc(C(=N)N)cc2)cc1` [PROPAMIDINE], the concentration for half-maximal inhibition (IC50) on Glutamate NMDA receptor [1] was 5.54 µM.
On to `N=C(N)c1ccc(C(=O)NCCCNC(=O)c2ccc(C(=N)N)cc2)cc1`, for which the IC50 at Glutamate NMDA receptor [1] and at Glutamate NMDA receptor [2] was above 1000 µM each time.
In the case of `N=C(N)c1ccc(C(=O)NCCCCNC(=O)c2ccc(C(=N)N)cc2)cc1`, the half-maximal inhibitory concentration (IC50) on Glutamate NMDA receptor [1] and on Glutamate NMDA receptor [2] was above 1000 µM in each case.
